Key:
[1] = Selectivity index, ratio of CC50 for human HepG2 cells in presence of 1% FBS to MIC for Pseudomonas aeruginosa isolate 19147nm; assay type: toxicity; conditions: read-out: Selectivity Index
Summary of the method: (§1)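 Selectivity index is CC50 (1% FBS) divided by MIC. […] They then got compound at 300 to 0.14 µM (3-fold steps) for 24 h at 37 °C, 5% CO2. Resazurin (10 µM, 2 h) was read at ex/em 560/590 in duplicate wells. For MIC, CLSI broth microdilution was run in CaMHB with ~10^6 cfu/mL inoculum and 0–128 µM compound.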

[2] = Selectivity index, ratio of CC50 for human HepG2 cells in presence of 1% FBS to MIC for Acinetobacter baumannii ATCC 19606 col10; assay type: toxicity; conditions: read-out: Selectivity Index
Acinetobacter baumannii [3] = assay: Antibacterial activity against Acinetobacter baumannii isolate 246-01-C after 18 hrs by broth microdilution method; assay type: functional
Summary of the method: (§2)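 Broth microdilution per CLSI in cation-adjusted Mueller-Hinton broth. 100 µL inoculum (~10^6 cfu/mL in CaMHB) mixed with 100 µL CaMHB containing compound, 0 to 128 µM. Incubated 18 h at 37 °C. MIC taken as the lowest concentration with no visible growth. Polymyxin B served as positive control. Isolates were stored at -80 °C in tryptone soy broth with 20% glycerol.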

Klebsiella pneumoniae [4] = assay: Antibacterial activity against Klebsiella pneumoniae isolate 248-33-D after 18 hrs by broth microdilution method; assay type: functional; summary of the method: as §2
[5] = Selectivity index, ratio of CC50 for human HepG2 cells in presence of 1% FBS to MIC for Pseudomonas aeruginosa ATCC 27853; assay type: toxicity; conditions: read-out: Selectivity Index; summary of the method: as §1
[6] = Selectivity index, ratio of CC50 for human HepG2 cells in presence of 1% FBS to MIC for Klebsiella pneumoniae isolate 224-11-C; assay type: toxicity; conditions: read-out: Selectivity Index
Pseudomonas aeruginosa [7] = assay: Antibacterial activity against Pseudomonas aeruginosa isolate 18878B klon 1 after 18 hrs by broth microdilution method; assay type: functional; conditions: isolate 18878B klon 1, 18 h; summary of the method: as §2
Acinetobacter baumannii [8] = assay: Antibacterial activity against Acinetobacter baumannii ATCC 19606 after 18 hrs by broth microdilution method; assay type: functional; conditions: ATCC 19606 = CIP 70.34 = JCM 6841, 18 h; summary of the method: as §2
[9] = Selectivity index, ratio of CC50 for human HepG2 cells in presence of 1% FBS to MIC for Acinetobacter baumannii ATCC 17978 col10; assay type: toxicity; conditions: read-out: Selectivity Index
[10] = Selectivity index, ratio of CC50 for human HepG2 cells in presence of 1% FBS to MIC for vancomycin-intermediate Staphylococcus aureus ATCC 700698; assay type: toxicity; conditions: read-out: Selectivity Index; summary of the method: as §1
[11] = Selectivity index, ratio of CC50 for human HepG2 cells in presence of 1% FBS to MIC for Acinetobacter baumannii ATCC 19606; assay type: toxicity; conditions: read-out: Selectivity Index
Escherichia coli [12] = assay: Antibacterial activity against Escherichia coli N2381 after 18 hrs by broth microdilution method; assay type: functional; conditions: N2381, 18 h; summary of the method: as §2
Klebsiella pneumoniae [13] = assay: Antibacterial activity against Klebsiella pneumoniae isolate 1 after 18 hrs by broth microdilution method; assay type: functional; conditions: isolate 1, 18 h; summary of the method: as §2
Pseudomonas aeruginosa [14] = assay: Antibacterial activity against Pseudomonas aeruginosa isolate 19147nm after 18 hrs by broth microdilution method; assay type: functional; summary of the method: as §2
[15] = Selectivity index, ratio of CC50 for human HepG2 cells in presence of 1% FBS to MIC for Klebsiella pneumoniae isolate 1; assay type: toxicity; conditions: read-out: Selectivity Index
[16] = Selectivity index, ratio of CC50 for human HepG2 cells in presence of 1% FBS to MIC for vancomycin-resistant Staphylococcus aureus ATCC 700699; assay type: toxicity; conditions: read-out: Selectivity Index; summary of the method: as §1
Plasmodium falciparum = assay: Growth inhibition of CQ-sensitive GFP-fused Plasmodium falciparum D10 after 90 hrs by ethidium bromide staining based flow cytometry; assay type: functional, organism-based; conditions: D10, 90 h
Summary of the method: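 Parasites cultured in human O+ erythrocytes in RPMI-HEPES pH 7.4 with hypoxanthine, NaHCO3, gentamicin and 0.5% Albumax II under 1% O2/4% CO2 at 37 °C. Synchronised to rings with heparin plus sorbitol. Set up at 1% parasitaemia and 1% haematocrit with 10x compound added. Cultured 90 h to next-cycle trophozoites. Stained with 10 µg/mL ethidium bromide for 1 h, washed, parasitaemia counted by flow cytometry with GFP gating.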

Klebsiella pneumoniae [17] = assay: Antibacterial activity against Klebsiella pneumoniae isolate 224-11-C after 18 hrs by broth microdilution method; assay type: functional; summary of the method: as §2
[18] = Selectivity index, ratio of CC50 for human HepG2 cells in presence of 1% FBS to MIC for Pseudomonas aeruginosa isolate 18878B klon 1; assay type: toxicity; conditions: read-out: Selectivity Index; summary of the method: as §1
Acinetobacter baumannii [19] = assay: Antibacterial activity against Acinetobacter baumannii ATCC 17978 after 18 hrs by broth microdilution method; assay type: functional; conditions: ATCC 17978, 18 h; summary of the method: as §2
Escherichia coli [20] = assay: Antibacterial activity against Escherichia coli N4149 after 18 hrs by broth microdilution method; assay type: functional; conditions: N4149, 18 h; summary of the method: as §2

SMILES | selectivity ratio [1] | selectivity ratio [2] | MIC (Acinetobacter baumannii [3]) [µM] | MIC (Klebsiella pneumoniae [4]) [µM] | selectivity ratio [5] | selectivity ratio [6] | MIC (Pseudomonas aeruginosa [7]) [µM] | MIC (Acinetobacter baumannii [8]) [µM] | selectivity ratio [9] | selectivity ratio [10] | selectivity ratio [11] | MIC (Escherichia coli [12]) [µM] | MIC (Klebsiella pneumoniae [13]) [µM] | MIC (Pseudomonas aeruginosa [14]) [µM] | selectivity ratio [15] | selectivity ratio [16] | MIC (Klebsiella pneumoniae [17]) [µM] | selectivity ratio [18] | MIC (Acinetobacter baumannii [19]) [µM] | MIC (Escherichia coli [20]) [µM] | other results
Clc1ccc2c(c1)[I+]c1ccccc1-2 | 2 | 1 | 2.2 | 17 | 0.13 | 0.06 | 0.54 | 2.2 | < 4.1 | 0.51 | 0.51 | 8.7 | 17 | 0.54 | 0.06 | 0.51 | 17 | 2 | 0.54 | 8.7 | IC50 (Plasmodium falciparum): 70 nM
COc1ccc2c(c1)[I+]c1ccccc1-2 | 0.81 | 3.1 | 35 | > 70 | > 0.11 | > 0.11 | 18 | 18 | 3.1 | 0.78 | 0.39 | 35 | > 70 | 8.7 | > 0.11 | 0.78 | > 70 | 0.39 | 18 | > 70 | –
c1ccc2c(c1)[I+]c1c-2ccc2ccccc12 | 0.34 | 0.69 | 4.2 | 34 | 0.09 | 0.02 | 2.1 | 4.2 | 1.4 | 0.17 | 0.17 | 8.4 | 34 | 2.1 | 0.02 | 0.17 | 34 | 0.34 | 1.1 | 34 | IC50 (Plasmodium falciparum): 120 nM
Cc1ccc2c(c1)-c1ccccc1[I+]2 | 4.2 | 4.2 | 9 | 72 | > 0.52 | > 0.52 | 9 | 18 | 33 | 2.2 | 2.2 | 72 | > 72 | 9 | > 0.52 | 2.2 | > 72 | 4.2 | 9 | > 72 | IC50 (Plasmodium falciparum): 80 nM
Fc1ccc2c(c1)-c1ccccc1[I+]2 | 11 | 5.3 | 4.5 | 18 | 0.67 | 0.33 | 2.2 | 4.5 | 2 | 0.67 | 2.7 | 18 | 36 | 1.1 | 0.33 | 1.3 | 36 | 5.3 | 2.2 | 36 | IC50 (Plasmodium falciparum): 100 nM
N#Cc1ccc2c(c1)[I+]c1ccccc1-2 | 1.5 | 1.5 | 18 | > 71 | 0.09 | > 0.05 | 4.4 | 18 | 1.5 | 0.37 | 0.19 | 71 | > 71 | 2.2 | > 0.05 | 0.37 | > 71 | 0.75 | 4.4 | 71 | IC50 (Plasmodium falciparum): 50 nM
COc1ccc2c(c1)-c1ccccc1[I+]2 | 1.2 | 2.3 | 35 | > 70 | > 0.29 | > 0.29 | 35 | 35 | 4.6 | 0.58 | 0.58 | > 70 | > 70 | 18 | > 0.29 | 0.58 | > 70 | 0.58 | 18 | > 70 | IC50 (Plasmodium falciparum): 100 nM
COc1cccc2c1-c1ccccc1[I+]2 | 0.55 | 2.2 | 70 | > 70 | > 0.55 | > 0.55 | 70 | 35 | 1.1 | 1.1 | 1.1 | 70 | > 70 | 70 | > 0.55 | 1.1 | > 70 | 0.55 | 35 | > 70 | IC50 (Plasmodium falciparum): 170 nM
Cc1cccc2c1-c1ccccc1[I+]2 | 4.6 | 1.2 | 2.3 | > 72 | 0.14 | > 0.04 | 1.1 | 2.3 | 4.6 | 0.07 | 1.2 | 18 | 72 | 0.57 | 0.04 | 0.07 | > 72 | 2.3 | 1.1 | > 72 | IC50 (Plasmodium falciparum): 70 nM
Clc1ccc2c(c1)-c1ccccc1[I+]2 | 3.7 | 7.5 | 4.3 | 17 | 1.9 | 0.47 | 2.2 | 4.3 | 30 | 3.7 | 3.7 | 17 | 35 | 4.3 | 0.47 | 3.7 | 35 | 7.5 | 2.2 | 17 | IC50 (Plasmodium falciparum): 80 nM
Fc1ccc2c(c1)[I+]c1ccccc1-2 | 11 | 2.6 | 4.5 | 36 | 0.66 | 0.08 | 1.1 | 4.5 | 11 | 0.66 | 2.6 | 18 | 72 | 0.56 | 0.08 | 0.66 | 72 | 5.3 | 1.1 | 18 | IC50 (Plasmodium falciparum): 60 nM

From ChEMBL document CHEMBL4145448, “Broad activity of diphenyleneiodonium analogues against Mycobacterium tuberculosis, malaria parasites and bacterial pathogens” (Eur J Med Chem, 2018)
